Reference: publication PMC6557269 (Journal of controlled release : official journal of the …, 2019)
Ends that are not written are not given here. * marks the point of attachment. DTPA = O=C(O)CN(CCN(CC(=O)O)CC(=O)O)CCN(CC(=O)O)CC(=O)*; PEG = 40 kDa poly(ethylene glycol)

Experiments:
TIP1 protein = target: T1, TIP1 protein (Homo sapiens, UniProt O14907); assay: Surface plasmon resonance; assay type: binding; conditions: SPR BIAcore 2000, TIP1 on CM5 chip, Supplementary figure 1
T1 sequence (O14907 1-124): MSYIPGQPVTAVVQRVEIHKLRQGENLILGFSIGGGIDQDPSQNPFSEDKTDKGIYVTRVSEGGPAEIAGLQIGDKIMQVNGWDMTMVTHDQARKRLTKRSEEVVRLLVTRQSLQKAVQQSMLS

HT3 tumors [1] = assay: NanoSPECT/CT imaging, heterotopic cervical tumors; assay type: in vivo, nude mice
OE33 tumors [2] = assay: NanoSPECT/CT imaging, heterotopic esophageal tumors; assay type: in vivo, nude mice
A549 tumors = assay: NanoSPECT/CT imaging, heterotopic lung tumors; assay type: in vivo; conditions: nude mice, 48 h post injection, tumor irradiated 3 x 3 Gy
BxPC3 tumors = assay: NanoSPECT/CT imaging, heterotopic pancreatic tumors; assay type: in vivo; conditions: nude mice, 48 h post injection, tumor irradiated 3 x 3 Gy
D54 tumors = assay: NanoSPECT/CT imaging, heterotopic glioblastoma tumors; assay type: in vivo; conditions: nude mice, 48 h post injection, tumor irradiated 3 x 3 Gy
HT3 tumors [3] = assay type: in vivo, nude mice
OE33 tumors [4] = assay type: in vivo, nude mice
OE33 tumors [5] = assay: Autoradiography of tumor and muscle sections; assay type: in vivo, nude mice; conditions: phosphor imager plate 16 h, after SPECT imaging
Summary of the method: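 After SPECT, tumors were sectioned at 200 micron, with leg muscle sections as control tissue. Sections were exposed to a phosphor imager plate for 16 h at −20 °C, and the plate was scanned to map microdistribution of the ¹¹¹In-labelled PEG-peptide.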

[6] = nude mice, i.v. ~500 μCi, 48 h and 72 h post injection, n=3 per group
[7] = right hind limb tumor 3 x 3 Gy vs left sham tumor
[8] = 96 h post injection, gamma counter, n=3 per group

Substance	binding to immobilized TIP1 (sensogram comparison) (TIP1 protein)	tumor binding by SPECT, HT3 tumors (HT3 tumors [1]; [6])	effect of irradiating the tumor on tumor binding, HT3 (HT3 tumors [1]; [7])	tumor binding by SPECT, OE33 tumors (OE33 tumors [2]; [6])	effect of irradiating the tumor on tumor binding, OE33 (OE33 tumors [2]; [7])	tumor binding by SPECT/CT, irradiated A549 tumors, compared to PEG-control (A549 tumors)	tumor binding by SPECT/CT, irradiated BxPC3 tumors, compared to PEG-control (BxPC3 tumors)	tumor binding by SPECT/CT, irradiated D54 tumors, compared to PEG-control (D54 tumors)	tumor uptake in biodistribution vs control peptide, HT3 (HT3 tumors [3]; [8])	presence in blood and liver, HT3 tumor-bearing mice (HT3 tumors [3]; mouse, in vivo)	tumor uptake in biodistribution vs control peptide, OE33 (OE33 tumors [4]; [8])	presence in blood and liver, OE33 tumor-bearing mice (OE33 tumors [4]; mouse, in vivo)	microscopic distribution in OE33 tumor sections (OE33 tumors [5])	uptake in leg muscle sections (control tissue) (OE33 tumors [5])
HGVIGRV [scrambled peptide, reference compound]	did not show binding	–	–	–	–	–	–	–	–	–	–	–	–	–
^111In-labeled PEG-DTPA-HVGGSSV: DTPA-PEG-HVGGSSV labeled with ^111Indium ({DTPA-PEG}-HVGGSSV; also: 111In chelated by DTPA)	–	bound	did not affect tumor binding	bound	did not affect tumor binding	enhanced binding	enhanced binding	enhanced binding	significantly higher (p<0.001)	observed in the blood and liver	significantly higher (p<0.001)	observed in the blood and liver	even distribution	no peptide uptake
mPEG40K-carbonyl-Lys(CHX-A”-DTPA)-AEEAc-Lys(CHX-A”-DTPA)-AEEAc-Trp-Lys(CHX-A”-DTPA)-AEEAc-Gly-Ile-Arg-Leu-Arg-Gly-OH [PEG-HVGGSSV, mPEG40K-carbonyl-Lys(CHX-A”-DTPA)-AEEAc-Lys(CHX-A”-DTPA)-AEEAc-Trp-Lys(CHX-A”-DTPA)-AEEAc-Gly-Ile-Arg-Leu-Arg-Gly-OH trifluoroacetate Salt]	did not alter the binding affinity	–	–	–	–	–	–	–	–	–	–	–	–	–
